The source made the active and inactive calls. The calls are words filed in the database; no cut-off is given here.

Series [1] is described as follows: Cytotoxicity against human KBM5 cells harboring wild type Bcr-Abl after 72 hrs by MTT assay. As to conditions: KBM5, 72 h. In general terms: Tetrazolium dyes change colour on reduction, which living cells bring about.
A short description of series [2]: Cytotoxicity against human KBM5 cells harboring Bcr-Abl T315I mutant after 72 hrs by MTT assay. It is filed as functional, cell-based. As to conditions: KBM5, 72 h.
In series [3] the test system is Mus musculus. Description: Toxicity in BALB/c nu/nu mouse xenografted with human KBM5 cells harboring Bcr-Abl T315I mutant assessed as increase in blood alanine aminotransferase level at 0.5 mg/kg/day, ip for 2 weeks administered on day 14 after tumor implantation. The format is organism-based. On the set-up: route intraperitoneal. As to conditions: in vivo, 336 h. The procedure, abridged:
(§1)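 Male nu/nu BALB/c mice (6–8 weeks) received 3 × 10⁷ KBM5-T315I cells subcutaneously in the flank. At about 50 mm³ (day 14) they were randomized, 4 per group, to daily ip drug in normal saline or the same volume of saline for two weeks. Body weight, feeding and motor activity were monitored, along with morbidity and mortality. At the end, blood was taken for AST, ALT, LDH and complete blood count.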

The nature of series [4]: Downregulation of Bcr-Abl protein level in human KBM5 cells harboring wild type Bcr-Abl after 18 hrs by Western blot analysis. It is filed as functional, cell-based. Put shortly: (§2)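 Cells exposed for 18 h at the indicated concentrations. Whole-cell lysates made in RIPA buffer with phosphatase and protease inhibitors. Western blot for Bcr-Abl (c-Abl C-19), phospho-c-Abl Y245, phospho-RNA polymerase II, PARP, and actin as loading control.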
(Immunoblotting shows a protein as a band on a membrane.)

Series [5] is described as follows: Cytotoxicity against mouse 32D cells harboring wild type Bcr-Abl after 72 hrs by MTS assay. The format is functional, cell-based. The procedure, abridged: (§3)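 32D myeloid cells stably expressing wild-type or T315I Bcr-Abl, maintained in RPMI 1640 + 10% FBS. Treated with increasing concentrations for 72 h. Viability by MTS, optical density at 490 nm.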
Series [6] is described as follows: Cytotoxicity against imatinib-resistant mouse 32D cells harboring Bcr-Abl T315I mutant after 72 hrs by MTS assay. The format is functional, cell-based. The procedure, abridged:
as §3

The test system of series [7] is KBM5. Description: Antitumor activity against Bcr-Abl T315I mutant expressing human KBM5 cells xenografted in BALB/c nu/nu mouse assessed as decrease in tumor volume at 0.5 mg/kg/day, ip for 2 weeks administered on day 14 after tumor implantation. It is filed as functional, organism-based. The procedure, abridged: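 KBM5-T315I cells, 3 × 10⁷, injected s.c. into the flanks of male nu/nu BALB/c mice aged 6–8 weeks. Dosing began at about 50 mm³ on day 14: 0.5 mg/kg/d i.p. in normal saline for two weeks, with saline controls and four mice per group. Calipers every other day; volume = a² × b × 0.4.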
Background: A xenograft is tissue or cells of one species grown in another, often human tumour cells in immunodeficient mice.

Series [8] relates to Mus musculus. Description: Toxicity in BALB/c nu/nu mouse xenografted with human KBM5 cells harboring Bcr-Abl T315I mutant at 0.5 mg/kg/day, ip for 2 weeks administered on day 14 after tumor implantation by pilot dose-finding test. It is filed as organism-based. Also noted: route intraperitoneal. Conditions: in vivo, 336 h.
For another series, the system named is DU-145. As to the kind of experiment: Inhibition of RNA polymerase 2 in human DU145 cells assessed as decrease in polymerase 2 phosphorylation at 50 to 100 nM after 18 hrs by Western blot analysis. The format is cell-based.
In series [9] the test system is Mus musculus. As to the kind of experiment: Toxicity in BALB/c nu/nu mouse xenografted with human KBM5 cells harboring Bcr-Abl T315I mutant assessed as increase in blood aspartate aminotransferase level at 0.5 mg/kg/day, ip for 2 weeks administered on day 14 after tumor implantation. It is filed as organism-based. On the set-up: route intraperitoneal. As to conditions: in vivo, 336 h. The procedure, abridged: as §1

Series [10] concerns KBM5. As to the kind of experiment: Induction of apoptosis in human KBM5 cells harboring wild type Bcr-Abl assessed as PARP cleavage at 50 to 100 uM after 18 hrs by Western blot analysis. The format is functional, cell-based.
For another series, the system named is HeLa. Description: Inhibition of RNA polymerase 2 in human HeLa cells assessed as decrease in polymerase 2 phosphorylation at 50 to 100 nM after 18 hrs by Western blot analysis. It is filed as cell-based.
Series [11] can be described thus: Downregulation of Bcr-Abl mRNA level in human KBM5 cells harboring Bcr-Abl T315I mutant at 50 to 100 nM after 18 hrs by semi-quantitative RT-PCR analysis. It is filed as functional, cell-based. The procedure, abridged: (§4)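 KBM5 and KBM5-T315I cells exposed to 50 or 100 nM, or control medium, for 18 h. Bcr-Abl and GAPDH mRNA measured by semi-quantitative RT-PCR; products run on 1% agarose and stained with ethidium bromide.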

Series [12] deals with Mus musculus. As to the kind of experiment: Toxicity in BALB/c nu/nu mouse xenografted with human KBM5 cells harboring Bcr-Abl T315I mutant assessed as effect on feeding behavior at 0.5 mg/kg/day, ip for 2 weeks administered on day 14 after tumor implantation. It is filed as organism-based. On the set-up: route intraperitoneal. As to conditions: in vivo, 336 h. Put shortly:
as §1

The subject of series [13] is KBM5. Description: Inhibition of RNA polymerase 2 in human KBM5 cells harboring wild type Bcr-Abl assessed as decrease in polymerase 2 phosphorylation after 18 hrs by Western blot analysis. The format is cell-based. The procedure, abridged: as §2
The subject of series [14] is KBM5. As to the kind of experiment: Cytotoxicity against imatinib-resistant human KBM5 cells harboring Bcr-Abl T315I mutant at 0.001 to 17 uM after 72 hrs by MTS assay. It is filed as functional, cell-based. The procedure, abridged: (§5)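 KBM5 (wild-type p210 Bcr-Abl) or KBM5-T315I cells in IMDM + 10% heat-inactivated FCS. The T315I subline was kept in 1 µM imatinib, removed 2–3 days before assay. Cells incubated 72 h with increasing concentrations. Viability by MTS at 490 nm, as percent of control; IC50 from dose–response curves.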

The test system of series [15] is KBM5. Description: Induction of apoptosis in human KBM5 cells harboring Bcr-Abl T315I mutant assessed as PARP cleavage at 50 to 100 uM after 18 hrs by Western blot analysis. It is filed as functional, cell-based.
For series [16], the system named is Mus musculus. As to the kind of experiment: Toxicity in BALB/c nu/nu mouse xenografted with human KBM5 cells harboring Bcr-Abl T315I mutant assessed as mortality at 0.5 mg/kg/day, ip for 2 weeks administered on day 14 after tumor implantation. It is filed as organism-based. On the set-up: route intraperitoneal. As to conditions: in vivo, 336 h. The procedure, abridged: as §1

Series [17] has as its system KBM5. Description: Inhibition of RNA polymerase 2 in human KBM5 cells harboring Bcr-Abl T315I mutant assessed as decrease in polymerase 2 phosphorylation after 18 hrs by Western blot analysis. The format is cell-based. Put shortly:
as §2

A short description of series [18]: Downregulation of Bcr-Abl protein level in mouse 32D cells harboring wild type Bcr-Abl after 18 hrs by Western blot analysis. It is filed as functional, cell-based. The procedure, abridged: as §2
The next series concerns MEF. Description: Cytotoxicity against MEF after 72 hrs by MTS assay. The format is cell-based. Conditions: Mus musculus. The procedure, abridged:
(§6)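 MEF and NHFB fibroblasts cultured in DMEM + 10% FCS. Exposed to increasing concentrations for 72 h. Viability by MTS reagent, optical density at 490 nm.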

In series [19] the test system is Mus musculus. As to the kind of experiment: Toxicity in BALB/c nu/nu mouse xenografted with human KBM5 cells harboring Bcr-Abl T315I mutant assessed as change in body weight at 0.5 mg/kg/day, ip for 2 weeks administered on day 14 after tumor implantation. The format is organism-based. On the set-up: route intraperitoneal. Conditions: in vivo, 336 h. Put shortly:
as §1

Series [20] concerns Mus musculus. As to the kind of experiment: Toxicity in BALB/c nu/nu mouse xenografted with human KBM5 cells harboring Bcr-Abl T315I mutant assessed as occurrence of myelosuppression at 0.5 mg/kg/day, ip for 2 weeks administered on day 14 after tumor implantation. It is filed as organism-based. Also noted: route intraperitoneal. Conditions: in vivo, 336 h. The procedure, abridged:
as §1

Series [21] is described as follows: Downregulation of Bcr-Abl protein level in mouse 32D cells harboring Bcr-Abl T315I mutant after 18 hrs by Western blot analysis. It is filed as functional, cell-based. The procedure, abridged:
as §2

Series [22] can be described thus: Downregulation of Bcr-Abl protein level in human KBM5 cells harboring Bcr-Abl T315I mutant after 18 hrs by Western blot analysis. The format is functional, cell-based. Put shortly: as §2
Series [23] is described as follows: Cytotoxicity against imatinib-resistant human KBM5 cells harboring Bcr-Abl T315I mutant after 72 hrs by MTS assay. The format is functional, cell-based. Conditions: KBM5, 72 h. Put shortly: as §5
The nature of series [24]: Cytotoxicity against human KBM5 cells harboring wild type Bcr-Abl after 72 hrs by MTS assay. The format is functional, cell-based. As to conditions: KBM5, 72 h. Put shortly: as §5
For series [25], the system named is KBM5. Description: Cytotoxicity against human KBM5 cells harboring wild type Bcr-Abl at 0.001 to 17 uM after 72 hrs by MTS assay. It is filed as functional, cell-based. Put shortly: as §5
Series [26] has as its system Mus musculus. As to the kind of experiment: Toxicity in BALB/c nu/nu mouse xenografted with human KBM5 cells harboring Bcr-Abl T315I mutant assessed as morbidity at 0.5 mg/kg/day, ip for 2 weeks administered on day 14 after tumor implantation. The format is organism-based. Also noted: route intraperitoneal. As to conditions: in vivo, 336 h. Put shortly: as §1
The subject of another series is HCT-116. As to the kind of experiment: Inhibition of RNA polymerase 2 in human HCT116 cells assessed as decrease in polymerase 2 phosphorylation at 50 to 100 nM after 18 hrs by Western blot analysis. The format is cell-based.
A short description of series [27]: Downregulation of Bcr-Abl mRNA level in human KBM5 cells harboring wild type Bcr-Abl at 50 to 100 nM after 18 hrs by semi-quantitative RT-PCR analysis. It is filed as functional, cell-based. The procedure, abridged: as §4
The nature of series [28]: Cytotoxicity against NHFB after 72 hrs by MTS assay. Also noted: species or system Homo sapiens. The procedure, abridged: as §6
In series [29] the test system is Mus musculus. As to the kind of experiment: Toxicity in BALB/c nu/nu mouse xenografted with human KBM5 cells harboring Bcr-Abl T315I mutant assessed as effect on motor activity at 0.5 mg/kg/day, ip for 2 weeks administered on day 14 after tumor implantation. The format is organism-based. On the set-up: route intraperitoneal. Conditions: in vivo, 336 h. Put shortly: as §1

As to `Cc1ccc(NC(=O)c2ccc(CN3CCN(C)CC3)cc2)cc1Nc1nccc(-c2cccnc2)n1` [IMATINIB], the IC50 in series [1] was determined as 280 nM; in [2], 5400 nM.

With `CC(C)[C@]12O[C@H]1[C@@H]1O[C@@]13[C@H]1CCC4=C(COC4=O)[C@@H]1C[C@@H]1O[C@@]13[C@@H]2OC(=O)CN1CCOCC1`, the Activity result was “Non-toxic” in the series with Mus musculus [3]; “Dose-dependent effect” in series [4]; “Non-toxic” in the series on Mus musculus [8]; “Non-toxic” in the series on Mus musculus [9]; “Non-toxic” with Mus musculus [12]; “Non-toxic” in the series on Mus musculus [16]. The Activity entry in series [18] is “Dose-dependent effect”; with Mus musculus [19], “Non-toxic”; with Mus musculus [20], “Non-toxic”; in series [21] it was “Dose-dependent effect”; in series [22], “Dose-dependent effect”; in the series on Mus musculus [26], “Non-toxic”. In addition, the Activity entry with Mus musculus [29] was “Non-toxic”. The IC50 in series [5] came out at 70 nM; in [6], 80 nM; in the series on MEF, 11500 nM; in series [23], 20.7 nM; in series [24], 52.5 nM; in series [28] it was 10400 nM. The result (with KBM5 [7]; with KBM5 [10]; in series [11]; with KBM5 [14]; in the series with KBM5 [15]; with KBM5 [25]) was Active. Further, in series [27], the outcome was Active. Also, the inhibition result in the series on DU-145, in the series with HeLa and in the series with HCT-116 was “Active” each time. Moreover, the inhibition result with KBM5 [13] and in the series on KBM5 [17] was “Dose-dependent effect” throughout.

In general, IC50 refers to the concentration that inhibits the measured activity by half. The low end stands for inhibition by little substance, the high end for a need for much substance.

For the origin of these results see ChEMBL document CHEMBL1157578, “Design, synthesis, and biological evaluation of novel water-soluble triptolide derivatives: Antineoplastic activity against imatinib-resistant CML cells bearing T315I mutant Bcr-Abl” (Bioorg Med Chem, 2010).
